Results: ChEMBL document CHEMBL1129688, “ATP-citrate lyase as a target for hypolipidemic intervention. Design and synthesis of 2-substituted butanedioic acids as novel, potent inhibitors of the enzyme” (J Med Chem, 1996)
pKi: −log10 of the molar value.

What was measured:
ATP-citrate synthase [1] = target: T1, ATP-citrate synthase (Rattus norvegicus, UniProt P16638); test: Inhibitory activity against rat ATP-citrate lyase activity by the […] dehydrogenase catalyzed reduction of oxaloacetate by NADH.
T1 sequence (P16638 whole entry): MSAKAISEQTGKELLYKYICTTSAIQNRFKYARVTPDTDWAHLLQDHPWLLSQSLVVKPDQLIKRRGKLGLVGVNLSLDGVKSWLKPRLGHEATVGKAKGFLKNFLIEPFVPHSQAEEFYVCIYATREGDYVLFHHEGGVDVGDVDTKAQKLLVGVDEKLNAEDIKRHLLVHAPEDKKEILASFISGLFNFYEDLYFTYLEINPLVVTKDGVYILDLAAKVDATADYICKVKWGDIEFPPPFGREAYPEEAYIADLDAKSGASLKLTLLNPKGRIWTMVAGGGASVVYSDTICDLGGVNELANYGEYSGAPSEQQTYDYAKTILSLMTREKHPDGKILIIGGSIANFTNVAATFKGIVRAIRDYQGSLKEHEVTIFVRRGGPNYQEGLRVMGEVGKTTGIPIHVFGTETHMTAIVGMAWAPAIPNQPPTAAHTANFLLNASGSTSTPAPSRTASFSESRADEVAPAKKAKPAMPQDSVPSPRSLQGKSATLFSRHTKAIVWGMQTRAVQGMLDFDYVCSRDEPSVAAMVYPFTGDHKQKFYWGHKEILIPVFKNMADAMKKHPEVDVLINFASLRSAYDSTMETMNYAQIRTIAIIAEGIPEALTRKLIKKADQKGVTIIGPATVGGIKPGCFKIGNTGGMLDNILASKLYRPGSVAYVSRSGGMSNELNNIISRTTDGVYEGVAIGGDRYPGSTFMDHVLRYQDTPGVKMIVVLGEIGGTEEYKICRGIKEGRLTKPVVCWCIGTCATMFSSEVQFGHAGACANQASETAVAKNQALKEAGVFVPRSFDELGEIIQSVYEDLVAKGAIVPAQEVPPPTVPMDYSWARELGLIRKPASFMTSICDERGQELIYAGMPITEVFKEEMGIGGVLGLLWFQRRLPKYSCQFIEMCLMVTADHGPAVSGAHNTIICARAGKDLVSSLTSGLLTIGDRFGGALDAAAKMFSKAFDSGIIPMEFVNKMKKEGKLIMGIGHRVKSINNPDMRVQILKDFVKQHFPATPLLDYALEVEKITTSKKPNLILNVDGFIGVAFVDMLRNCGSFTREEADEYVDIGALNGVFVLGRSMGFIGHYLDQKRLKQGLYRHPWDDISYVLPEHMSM
Summary of the method: (§1)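 Purified rat ACL or recombinant human ACL was assayed by coupling oxaloacetate formation to malate dehydrogenase reduction with NADH. Buffer: Tris 100 mM pH 8.0, MgCl2 10 mM, KCl 10 mM, DTT 10 mM, plus ATP and NADH. CoA was 200 μM, and citrate was added to 100 μM (its Km) to start the reaction. A340 decrease was followed over 20 min. Ki came from fitting v = Vmax/(2 + [I]/Ki), assuming citrate-competitive inhibition.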

ATP-citrate synthase [2] = target: T1, ATP-citrate synthase; test: Inhibition of recombinant ATP-Citrate Lyase activity as […] dehydrogenase catalyzed reduction of oxaloacetate by NADH; conditions: in the assay text read “purified rat ATP-Citrate Lyase” for “recombinant ATP-Citrate Lyase”; summary of the method: as §1
[3] = target: T2, ATP-citrate synthase (Homo sapiens) (UniProt P53396); test: (§2) Inhibitory activity against human recombinant ATP-Citrate Lyase activity was measured by the […] dehydrogenase catalyzed reduction of oxaloacetate by NADH; conditions: concentration not given here; summary of the method: as §1
T2 sequence (whole entry): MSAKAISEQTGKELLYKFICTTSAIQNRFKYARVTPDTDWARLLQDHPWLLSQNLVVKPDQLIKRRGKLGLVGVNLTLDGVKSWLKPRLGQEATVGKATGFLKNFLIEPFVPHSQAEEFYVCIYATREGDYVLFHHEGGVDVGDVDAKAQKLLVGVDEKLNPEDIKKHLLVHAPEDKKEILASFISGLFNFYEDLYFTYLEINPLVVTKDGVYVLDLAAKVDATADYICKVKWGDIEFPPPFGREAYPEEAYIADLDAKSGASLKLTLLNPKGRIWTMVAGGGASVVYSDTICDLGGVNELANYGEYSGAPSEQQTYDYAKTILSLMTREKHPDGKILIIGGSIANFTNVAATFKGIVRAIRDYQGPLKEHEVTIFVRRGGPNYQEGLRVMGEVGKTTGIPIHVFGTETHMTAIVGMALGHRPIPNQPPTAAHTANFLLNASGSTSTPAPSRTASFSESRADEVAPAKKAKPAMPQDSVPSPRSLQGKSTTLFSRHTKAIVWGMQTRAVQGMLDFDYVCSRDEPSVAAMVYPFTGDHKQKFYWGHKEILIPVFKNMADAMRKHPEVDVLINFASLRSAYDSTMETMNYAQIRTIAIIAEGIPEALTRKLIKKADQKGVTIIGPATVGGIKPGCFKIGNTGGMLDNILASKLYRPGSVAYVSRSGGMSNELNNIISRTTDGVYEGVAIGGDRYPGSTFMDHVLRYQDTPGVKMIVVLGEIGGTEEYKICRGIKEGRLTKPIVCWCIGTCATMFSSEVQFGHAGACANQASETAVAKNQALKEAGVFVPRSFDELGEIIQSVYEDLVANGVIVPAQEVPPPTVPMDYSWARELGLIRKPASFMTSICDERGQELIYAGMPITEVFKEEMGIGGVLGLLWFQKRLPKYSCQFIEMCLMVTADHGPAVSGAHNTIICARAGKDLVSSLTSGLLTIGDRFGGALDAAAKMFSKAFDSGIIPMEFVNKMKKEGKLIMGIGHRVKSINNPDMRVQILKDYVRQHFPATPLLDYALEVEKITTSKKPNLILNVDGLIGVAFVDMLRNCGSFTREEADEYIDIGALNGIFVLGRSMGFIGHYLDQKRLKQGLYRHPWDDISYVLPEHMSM

ATP-citrate synthase [4] = target: T3, ATP-citrate synthase (Homo sapiens, UniProt P53396); test: as §2; summary of the method: as §1
T3 sequence (P53396 whole entry): T2 sequence (whole entry)

HepG2 [5] = test: Percent reduction of fatty acid synthesis in human hepatoma cell line HepG2 at 10 uM concentration; type: functional; set-up: scale not given: the % may be the effect or the level left
Summary of the method: (§3)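 HepG2 cells were grown in DMEM with Hepes, bicarbonate, glutamine and 10% FCS to 80–90% confluence, then kept overnight serum-free. Vehicle or compound was added at the stated final concentration for 2.5 h. ³H2O (71 μCi/mmol) was present for the final 90 min. Synthesis rates came from ³H incorporated into cellular cholesterol or fatty acids, relative to vehicle control.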

HepG2 [6] = test: Percent control of ATP levels in human hepatoma cell line HepG2 at 30 uM concentration; type: functional
Summary of the method: (§4)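 Serum-starved HepG2 cells (grown to 80–90% confluence in DMEM/10% FCS, then overnight without serum) were exposed to vehicle or compound at the stated final concentration for 2.5 h. Cellular ATP was then measured as a toxicity check and expressed as % of vehicle control.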

HepG2 [7] = test: Percent reduction of cholesterol synthesis in human hepatoma cell line HepG2 at 10 uM concentration; type: functional; set-up: scale not given: the % may be the effect or the level left; summary of the method: as §3
HepG2 [8] = test: Percent control of ATP levels in human hepatoma cell line HepG2 at 10 uM concentration; type: functional; summary of the method: as §4

Structure (SMILES) | pKi (ATP-citrate synthase [1]) | further results
O=C(O)CC(O)(CSCCCC/C=C/c1ccc(Cl)cc1Cl)C(=O)O (stereo unspecified) | 4.48 | 
O=C(O)CC(O)(CSCCc1ccc(Cl)cc1Cl)C(=O)O (stereo unspecified) |  | pKi (ATP-citrate synthase [2]): 3.32
O=C(O)CC(O)(CSCCCCCNc1ccc(Cl)cc1Cl)C(=O)O (stereo unspecified) | 4.92 | 
O=C(O)CC(O)(CSCCCC/C=C\c1ccc(Cl)cc1Cl)C(=O)O (stereo unspecified) | 5.13 | 
O=C(O)CC(O)(CSCCCCCCc1ccccc1-c1ccccc1)C(=O)O (stereo unspecified) | 4.74 | 
O=C(O)CC(O)(CSCCCCCC(=O)c1ccc(Cl)cc1Cl)C(=O)O (stereo unspecified) | 3.89 | 
O=C(O)CC(O)(CSCCCCCCc1ccc(F)cc1F)C(=O)O (stereo unspecified) |  | pKi (ATP-citrate synthase [2]): 3.57
O=C(O)CC(O)(CSCCCc1ccc(Cl)cc1Cl)C(=O)O (stereo unspecified) |  | pKi (ATP-citrate synthase [2]): 3.41
O=C(O)CC(O)(CSCc1ccc(Cl)cc1Cl)C(=O)O (stereo unspecified) | 3.39 | 
O=C(O)CC(O)(CCSCCCCCc1ccc(Cl)cc1Cl)C(=O)O (stereo unspecified) | 5.54 | 
O=C(O)CC(O)(CCCCCCCCc1ccc(Cl)cc1Cl)C(=O)O (stereo unspecified) | 5.54 | 
O=C(O)CC(O)(CSCCCCCCCCCc1ccc(Cl)cc1Cl)C(=O)O (stereo unspecified) | 3.52 | 
Cc1ccc(CCCCCCSCC(O)(CC(=O)O)C(=O)O)c(C)c1 (stereo unspecified) |  | pKi (ATP-citrate synthase [2]): 3.80
O=C(O)CC(O)(CSCCCCCCc1ccncc1)C(=O)O (stereo unspecified) |  | inhibition [3]: 20%
O=C(O)CCCSCCCCCCc1ccc(Cl)cc1Cl | 4.60 | 
O=C(O)CC(O)(CSCCCCCCc1c(Cl)cncc1Cl)C(=O)O (stereo unspecified) |  | pKi (ATP-citrate synthase [4]): 3.92
O=C(O)CC(O)(CSCCCCCCc1ccccc1[N+](=O)[O-])C(=O)O (stereo unspecified) |  | pKi (ATP-citrate synthase [2]): 4.12
O=C(O)CC(O)(CSCCCCNS(=O)(=O)c1ccc(Cl)cc1Cl)C(=O)O (stereo unspecified) | 3.76 | 
O=C(O)CC(O)(CSCCCCCCc1ccc2ccccc2c1)C(=O)O (stereo unspecified) |  | pKi (ATP-citrate synthase [2]): 4.03
COC(=O)CC(CSCCCCCCc1ccc(Cl)cc1Cl)C(=O)OC (stereo unspecified) |  | Control (HepG2 [5]): 105%; Control (HepG2 [6]): 91%; Control (HepG2 [7]): 78%; Control (HepG2 [8]): 96%
O=C(O)CC(O)(CSCCCCCCc1ccccc1Cc1ccccc1)C(=O)O (stereo unspecified) |  | pKi (ATP-citrate synthase [2]): 4.03

Further lines, with some results ahead:

pKi (ATP-citrate synthase [1]) | Structure (SMILES) | further results
3.30 | NS(=O)(=O)c1ccc(CCCCCCSCC(O)(CC(=O)O)C(=O)O)cc1 (stereo unspecified) | 
4.15 | O=C(O)CC(O)(CSCCCCCCc1ccc(Cl)cc1)C(=O)O (stereo unspecified) | 
3.38 | O=C(O)CC(O)(CSCCCCCCc1ccc(O)cc1)C(=O)O (stereo unspecified) | 
4.16 | O=C(O)CC(O)(CSCCCCCCc1ccccc1Cl)C(=O)O (stereo unspecified) | 
3.96 | O=C(O)CC(O)(CSCCCCCCc1ccc(Cl)c(Cl)c1)C(=O)O (stereo unspecified) | 
3.38 | O=C(O)CC(O)(CSCCCCCCc1ccc(C(=O)O)cc1)C(=O)O (stereo unspecified) | 
3.65 | O=C(O)CC(O)(CSCCCCCc1ccc(-c2ccccc2)cc1)C(=O)O (stereo unspecified) | 
